Measurements published in ChEMBL document CHEMBL2021854, “2-Aminopyrimidine based 4-aminoquinoline anti-plasmodial agents. Synthesis, biological activity, structure-activity relationship and mode of action studies” (Eur J Med Chem, 2012).

Columns and labels:
[1] = test system: Coxsackievirus B4; test: Antiviral activity against Coxsackie virus B4 infected in african green monkey Vero cells assessed as inhibition of virus-induced cytopathogenicity after 4 days; type: functional, organism-based; settings: Enterovirus B, 96 h
Procedure, shortened: (§1)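 Confluent HEL, Vero or HeLa monolayers were inoculated with 100 CCID50 of virus in the presence of varying concentrations of compound. Cytopathicity was scored when it reached completion in untreated, virus-infected control cultures.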

[2] = test system: Influenza B virus; test: Antiviral activity against Influenza B virus infected in MDCK cells assessed as reduction visual scoring of virus-induced cytopathogenicity after 4 days; type: functional, organism-based; settings: 96 h
Procedure, shortened: (§2)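 MDCK monolayers infected with 100 CCID50 of influenza A (H1N1 or H3N2) or influenza B, with varying compound concentrations. Cytopathicity read when untreated infected controls reached complete CPE.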

[3] = Cytotoxicity against MDCK cells assessed as minimum compound concentration required to causes microscopically detectable alteration of normal cell morphology; type: cell-based, Canis lupus familiaris; settings: dog
Procedure, shortened: (§3)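 Confluent, non-proliferating cell cultures were exposed to the compounds. The endpoint was the minimum concentration producing a microscopically detectable alteration of normal cell morphology.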

[4] = Cytotoxicity against human HeLa cells assessed as minimum compound concentration required to causes microscopically detectable alteration of normal cell morphology; type: cell-based; procedure, shortened: as §3
[5] = Cytotoxicity against human HEL cells assessed as minimum compound concentration required to causes microscopically detectable alteration of normal cell morphology; type: cell-based; procedure, shortened: as §3
[6] = test system: Influenza A virus; test: Antiviral activity against Influenza A virus H3N2 infected in MDCK cells assessed as reduction visual scoring of virus-induced cytopathogenicity after 4 days; type: functional, organism-based; settings: 96 h; procedure, shortened: as §2
[7] = test system: Mammalian orthoreovirus 1; test: Antiviral activity against Reovirus-1 infected in african green monkey Vero cells assessed as inhibition of virus-induced cytopathogenicity after 4 days; type: functional, organism-based; settings: Mammalian orthoreovirus 1, Vero, 96 h; procedure, shortened: as §1
[8] = test system: Human betaherpesvirus 5; test: Antiviral activity against Human cytomegalovirus Davis infected in HEL cells assessed as inhibition of virus plaque formation after 4 days; type: functional, organism-based; settings: Human betaherpesvirus 5, Davis, 96 h
[9] = test system: Feline infectious peritonitis virus; test: Antiviral activity against FIPV infected in cat CRFK cells assessed as inhibition of virus-induced cytopathic effect after 4 days by colorimetric formazan-based MTS assay; type: functional, cell-based; settings: Alphacoronavirus 1, CRFK, 96 h
[10] = test system: Plasmodium falciparum; test: Antiplasmodial activity chloroquine-resistant Plasmodium falciparum K1 infected in human A+ erythrocytes assessed as inhibition of [3H]-hypoxanthine incorporation after 24 hrs by scintillation counting; type: functional, organism-based
[11] = test system: Human immunodeficiency virus 1; test: Antiviral activity against HIV1 infected in human CEM cells assessed as inhibition of virus-induced cytopathic effect after 4 days; type: functional, organism-based; settings: Human immunodeficiency virus 1, CCRF-CEM, 96 h
Procedure, shortened: (§4)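 CEM T-lymphocytes (~3 × 10^5 cells/ml) were infected with HIV-1 IIIB or HIV-2 ROD at ~100 CCID50, then immediately plated with a range of compound concentrations. Giant cell formation was scored microscopically after 4 days at 37 °C. Cytostatic activity was tested in parallel in uninfected CEM cells.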

[12] = test system: Punta Toro virus; test: Antiviral activity against Punta Toro virus infected in african green monkey Vero cells assessed as inhibition of virus-induced cytopathogenicity after 4 days; type: functional, organism-based; settings: 96 h; procedure, shortened: as §1
[13] = Cytotoxicity against cat CRFK cells assessed as cell viability by colorimetric formazan-based MTS assay; set-up: species or system Felis catus; settings: crfk
[14] = test system: Human alphaherpesvirus 2; test: Antiviral activity against HSV2 G infected in HEL cells assessed as inhibition of virus-induced cytopathogenicity after 4 days; type: functional, organism-based; settings: Human alphaherpesvirus 2, strain G, 96 h; procedure, shortened: as §1
[15] = test system: Human betaherpesvirus 5; test: Antiviral activity against Cytomegalovirus AD-169 infected in HEL cells assessed as inhibition of virus plaque formation after 4 days; type: functional, organism-based; settings: Human betaherpesvirus 5, AD169, HEL, 96 h
[16] = test system: Felid alphaherpesvirus 1; test: Antiviral activity against Feline herpesvirus infected in cat CRFK cells assessed as inhibition of virus-induced cytopathic effect after 4 days by colorimetric formazan-based MTS assay; type: functional, organism-based; settings: Felid alphaherpesvirus 1, CRFK, 96 h
[17] = test system: Influenza B virus; test: Antiviral activity against Influenza B virus infected in MDCK cells assessed as inhibition of virus-induced cytopathogenicity after 4 days by colorimetric formazan-based MTS assay; type: functional, organism-based; settings: 96 h
[18] = test system: Human alphaherpesvirus 1; test: Antiviral activity against thymidine kinase-deficient acyclovir-resistant HSV1 KOS infected in HEL cells assessed as inhibition of virus-induced cytopathogenicity after 4 days; type: functional, organism-based; settings: Human alphaherpesvirus 1, KOS, 96 h
Procedure, shortened: (§5)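 Confluent HEL or HeLa monolayers infected with 100 CCID50 of virus in the presence of varying compound concentrations.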

[19] = test system: Influenza A virus; test: Antiviral activity against Influenza A virus H1N1 infected in MDCK cells assessed as inhibition of virus-induced cytopathogenicity after 4 days by colorimetric formazan-based MTS assay; type: functional, organism-based; settings: 96 h
[20] = test system: Plasmodium falciparum; test: Antiplasmodial activity chloroquine-sensitive Plasmodium falciparum 3D7 infected in human A+ erythrocytes assessed as inhibition of [3H]-hypoxanthine incorporation after 24 hrs by scintillation counting; type: functional, organism-based
[21] = Selectivity index, ratio of CC50 for MDCK cells to IC50 for chloroquine-resistant Plasmodium falciparum K1; type: functional
Procedure, shortened: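 Selectivity index computed as MTS-based CC50 on MDCK cells divided by IC50 against P. falciparum K1.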

[22] = test system: Influenza A virus; test: Antiviral activity against Influenza A virus H1N1 infected in MDCK cells assessed as reduction visual scoring of virus-induced cytopathogenicity after 4 days; type: functional, organism-based; settings: 96 h; procedure, shortened: as §2
[23] = test system: Influenza A virus; test: Antiviral activity against Influenza A virus H3N2 infected in MDCK cells assessed as inhibition of virus-induced cytopathogenicity after 4 days by colorimetric formazan-based MTS assay; type: functional, organism-based; settings: 96 h
[24] = test system: Human respirovirus 3; test: Antiviral activity against Parainfluenza-3 virus infected in african green monkey Vero cells assessed as inhibition of virus-induced cytopathogenicity after 4 days; type: functional, organism-based; settings: Human respirovirus 3, Vero, 96 h; procedure, shortened: as §1
[25] = test system: MDCK; test: Cytotoxicity against MDCK cells assessed as cell viability by colorimetric formazan-based MTS assay; set-up: species or system Canis lupus familiaris; settings: dog, mdck
Procedure, shortened: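 Cytotoxicity on MDCK cells; 50% cytotoxic concentration from cell viability measured by colorimetric formazan-based MTS assay.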

[26] = test system: Human alphaherpesvirus 3; test: Antiviral activity against thymidine kinase-deficient […] infected in HEL cells assessed as reduction of virus plaque formation after 4 days; type: functional, organism-based; settings: Human alphaherpesvirus 3, 07-1, HEL, 96 h
[27] = test system: Sindbis virus; test: Antiviral activity against Sindbis virus infected in african green monkey Vero cells assessed as inhibition of virus-induced cytopathogenicity after 4 days; type: functional, organism-based; settings: 96 h; procedure, shortened: as §1
[28] = test system: Human immunodeficiency virus 2; test: Antiviral activity against HIV2 infected in human CEM cells assessed as inhibition of virus-induced cytopathic effect after 4 days; type: functional, organism-based; settings: Human immunodeficiency virus 2, CCRF-CEM, 96 h; procedure, shortened: as §4
[29] = Cytotoxicity against african green monkey Vero cells assessed as minimum compound concentration required to causes microscopically detectable alteration of normal cell morphology; type: cell-based; settings: chlorocebus sabaeus; procedure, shortened: as §3
[30] = test system: Coxsackievirus B4; test: Antiviral activity against Coxsackie virus B4 infected in human HeLa cells assessed as inhibition of virus-induced cytopathogenicity after 4 days; type: functional, organism-based; settings: Enterovirus B, 96 h; procedure, shortened: as §1
[31] = test system: Respiratory syncytial virus; test: Antiviral activity against Respiratory syncytial virus infected in human HeLa cells assessed as inhibition of virus-induced cytopathogenicity after 4 days; type: functional, organism-based; settings: 96 h; procedure, shortened: as §1
[32] = test system: Human alphaherpesvirus 1; test: Antiviral activity against HSV1 KOS infected in HEL cells assessed as inhibition of virus-induced cytopathogenicity after 4 days; type: functional, organism-based; settings: Human alphaherpesvirus 1, KOS, 96 h; procedure, shortened: as §5
[33] = test system: HeLa; test: Cytotoxicity against human HeLa cells assessed as cell viability by colorimetric formazan-based MTS assay
[34] = test system: Plasmodium falciparum; test: Resistant factor, ratio of IC50 for chloroquine-resistant Plasmodium falciparum K1 to IC50 for chloroquine-sensitive Plasmodium falciparum 3D7; type: functional
Procedure, shortened: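 Resistance factor computed as IC50 against K1 divided by IC50 against 3D7, both from the [3H]hypoxanthine incorporation assay.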

[35] = test system: Vesicular stomatitis virus; test: Antiviral activity against Vesicular stomatitis virus infected in HeLa cells assessed as inhibition of virus-induced cytopathogenicity after 4 days; type: functional, organism-based; settings: 96 h; procedure, shortened: as §5
[36] = test system: Vesicular stomatitis virus; test: Antiviral activity against Vesicular stomatitis virus infected in HEL cells assessed as inhibition of virus-induced cytopathogenicity after 4 days; type: functional, organism-based; settings: 96 h; procedure, shortened: as §5
[37] = test system: Human alphaherpesvirus 3; test: Antiviral activity against […] expressing thymidine kinase infected in HEL cells assessed as reduction of virus plaque formation after 4 days; type: functional, cell-based; settings: Human alphaherpesvirus 3, strain Oka vaccine, 96 h
[38] = Inhibition of beta-hematin formation assessed as Ferriprotoporphyrin IX biomineralisation at 1 mg/ml after 24 hrs; type: functional
Procedure, shortened: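 Hemin chloride (0.5 mg/ml in DMSO) mixed with 0.5 M sodium acetate buffer pH 4.4 and drug or solvent control, incubated 37 °C for 24 h. Pellet washed with DMSO to remove unreacted hemin, dissolved in 0.1 N NaOH, absorbance read at 405 nm; percent inhibition relative to control. Highest concentration tested 1 mg/ml.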

[39] = Inhibition of beta-hematin formation assessed as Ferriprotoporphyrin IX biomineralisation after 24 hrs; type: functional
Procedure, shortened: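 Hemin (0.5 mg/ml in DMSO) was mixed with 0.5 M sodium acetate pH 4.4 and compound, then incubated for 24 h at 37 °C. The pellet was washed with DMSO to remove unreacted hemin and dissolved in 0.1 N NaOH, with A405 read. Percent inhibition was taken versus solvent control, and IC50 by curve fitting.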

Compound	EC50 [1]	EC50 [2]	MCC [3]	MCC [4]	MCC [5]	EC50 [6]	EC50 [7]	EC50 [8]	EC50 [9]	IC50 [10]	EC50 [11]	EC50 [12]	CC50 [13]	EC50 [14]	EC50 [15]	EC50 [16]	EC50 [17]	EC50 [18]	EC50 [19]	IC50 [20]	also measured
CCOC(=O)c1c(C)nc(NCCCNc2ccnc3cc(Cl)ccc23)nc1C	> 100 µM	> 4 µM	20 µM	> 100 µM	≥ 100 µM	> 4 µM	> 100 µM	8.18 µM	> 100 µM	0.161 µM	> 2 µM	> 100 µM	> 100 µM	> 100 µM	8.94 µM	> 100 µM	> 4 µM	> 100 µM	> 4 µM	0.0631 µM	Ratio CC50/IC50 [21]: 361.89; EC50 [22]: > 4 µM; EC50 [23]: > 4 µM; EC50 [24]: > 100 µM; CC50 [25]: 58.2 µM; EC50 [26]: > 20 µM; EC50 [27]: > 100 µM; EC50 [28]: > 2 µM; MCC [29]: > 100 µM; EC50 [30]: > 100 µM; EC50 [31]: > 100 µM; EC50 [32]: > 100 µM; CC50 [33]: 17.5 µM; Ratio IC50 [34]: 2.548; EC50 [35]: > 100 µM; EC50 [36]: > 100 µM; EC50 [37]: 9.62 µM; inhibition [38]: 66%
C=C[C@H]1CN2CC[C@H]1C[C@H]2[C@H](O)c1ccnc2ccc(OC)cc12 [QUININE]																					IC50 [39]: 324 µM
CCOC(=O)c1c(C)nc(NCCNc2ccnc3cc(Cl)ccc23)nc1-c1ccccc1	> 4 µM	> 0.16 µM	0.8 µM	20 µM	20 µM	> 0.16 µM	> 4 µM	> 4 µM	> 4 µM	0.139 µM	> 2 µM	> 4 µM	7.3 µM	> 4 µM	> 4 µM	> 4 µM	> 0.16 µM	> 4 µM	> 0.16 µM	0.0217 µM	Ratio CC50/IC50 [21]: 10.04; EC50 [22]: > 0.16 µM; EC50 [23]: > 0.16 µM; EC50 [24]: > 4 µM; CC50 [25]: 1.4 µM; EC50 [26]: > 20 µM; EC50 [27]: > 4 µM; EC50 [28]: > 2 µM; MCC [29]: 20 µM; EC50 [30]: > 4 µM; EC50 [31]: > 4 µM; EC50 [32]: > 4 µM; CC50 [33]: 7.9 µM; Ratio IC50 [34]: 6.43; EC50 [35]: > 4 µM; EC50 [36]: > 4 µM; EC50 [37]: > 4 µM; inhibition [38]: 96%
